Results taken from ChEMBL document CHEMBL4130628, “Identification and Pharmacological Profile of an Indane Based Series of Ghrelin Receptor Full Agonists” (J Med Chem, 2018).

Experiments:
[1] = molecular target: T1, Growth hormone secretagogue receptor type 1 (Homo sapiens, UniProt Q92847); assay: Displacement of human [125I]-ghrelin from GHS-R1a (unknown origin) expressed in HEK293 cell membranes after 1 hr by radioligand binding assay
[2] = molecular target: T1, Growth hormone secretagogue receptor type 1; assay: Agonist activity at human GHS receptor assessed as intracellular myo-IP1 secretion after 90 mins by HTRF analysis; format: functional, cell-based
[3] = 1-octanol/aqueous buffer distribution coefficient, log D of compound at pH 7.4; format: physicochemical
[4] = molecular target: Voltage-gated inwardly rectifying potassium channel KCNH2 (Homo sapiens, UniProt Q12809); assay: Inhibition of human ERG expressed in CHO cells; format: cell-based
In short: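 hERG currents recorded from CHO cells expressing hERG.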

[5] = molecular target: hERG (KCNH2) (Homo sapiens, UniProt Q12809); assay: Inhibition of human ERG expressed in CHO cells at 11 uM relative to control; format: cell-based; conditions: CHO cells that express hERG
[6] = Intrinsic clearance in human liver microsomes; format: ADME, microsome; conditions: read-out: CLH
[7] = 1-octanol/aqueous buffer, read-out: logD

hERG (KCNH2), sequence (Q12809 whole entry): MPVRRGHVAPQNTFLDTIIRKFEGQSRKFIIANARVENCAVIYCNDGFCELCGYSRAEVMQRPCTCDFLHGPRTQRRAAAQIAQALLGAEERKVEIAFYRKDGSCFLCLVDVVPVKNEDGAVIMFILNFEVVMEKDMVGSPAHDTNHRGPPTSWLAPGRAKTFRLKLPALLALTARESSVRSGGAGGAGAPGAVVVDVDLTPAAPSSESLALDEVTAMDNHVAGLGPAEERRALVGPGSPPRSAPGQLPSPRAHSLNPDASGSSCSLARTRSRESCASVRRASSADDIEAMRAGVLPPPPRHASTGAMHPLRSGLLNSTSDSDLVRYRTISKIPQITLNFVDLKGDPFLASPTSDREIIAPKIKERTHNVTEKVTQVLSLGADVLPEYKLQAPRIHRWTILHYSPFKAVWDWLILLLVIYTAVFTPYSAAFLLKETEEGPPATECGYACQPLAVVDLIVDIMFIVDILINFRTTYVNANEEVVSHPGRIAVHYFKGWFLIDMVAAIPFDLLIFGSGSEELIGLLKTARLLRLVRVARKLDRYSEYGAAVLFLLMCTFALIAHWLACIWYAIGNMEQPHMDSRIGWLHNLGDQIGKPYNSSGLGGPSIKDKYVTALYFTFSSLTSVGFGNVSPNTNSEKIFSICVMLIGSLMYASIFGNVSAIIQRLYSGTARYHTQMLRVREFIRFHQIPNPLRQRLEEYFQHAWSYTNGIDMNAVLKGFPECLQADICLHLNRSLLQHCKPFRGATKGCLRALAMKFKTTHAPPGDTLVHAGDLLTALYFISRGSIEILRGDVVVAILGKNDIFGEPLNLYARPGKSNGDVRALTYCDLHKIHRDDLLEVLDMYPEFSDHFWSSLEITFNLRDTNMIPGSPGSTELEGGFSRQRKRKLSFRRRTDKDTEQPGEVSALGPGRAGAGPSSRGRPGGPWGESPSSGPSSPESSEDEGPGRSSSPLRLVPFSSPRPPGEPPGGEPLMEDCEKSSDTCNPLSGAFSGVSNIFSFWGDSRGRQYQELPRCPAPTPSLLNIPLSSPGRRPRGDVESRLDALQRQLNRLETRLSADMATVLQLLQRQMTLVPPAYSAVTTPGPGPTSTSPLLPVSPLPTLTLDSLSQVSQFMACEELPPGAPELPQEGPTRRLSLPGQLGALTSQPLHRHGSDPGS
Voltage-gated inwardly rectifying potassium channel KCNH2, sequence (Q12809 whole entry): as above
T1 sequence (Q92847 whole entry): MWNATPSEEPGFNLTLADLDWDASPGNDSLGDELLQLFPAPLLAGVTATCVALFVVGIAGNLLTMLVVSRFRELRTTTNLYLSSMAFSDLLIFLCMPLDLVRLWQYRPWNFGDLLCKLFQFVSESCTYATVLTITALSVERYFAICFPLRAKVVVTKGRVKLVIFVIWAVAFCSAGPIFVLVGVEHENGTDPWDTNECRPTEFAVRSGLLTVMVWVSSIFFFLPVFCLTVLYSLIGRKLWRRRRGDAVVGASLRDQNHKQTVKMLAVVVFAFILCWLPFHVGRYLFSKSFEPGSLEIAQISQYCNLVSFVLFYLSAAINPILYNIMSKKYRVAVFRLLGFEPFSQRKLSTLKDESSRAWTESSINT

IC50 ([1]; read-out: IC50) [nM] | EC50 ([2]; read-out: EC50) [nM] | logD [3, 7] | SMILES | also measured
189 | 76 |  | CN1CCCCC(C(=O)N[C@H]2c3ccccc3C[C@@H]2NC(=O)c2ccc3c(ccn3C)c2)C1 (stereo in doubt; 28) | logD ([3]; octanol/water): 1.6
35 | 14 | 3 | Cc1ccc2[nH]c(C(=O)N[C@H]3Cc4ccccc4[C@@H]3NC(=O)c3cnccc3N)cc2c1 | 
187 | 44 | 2.1 | N#Cc1ccc2[nH]c(C(=O)N[C@H]3Cc4ccccc4[C@@H]3NC(=O)c3cnccc3N)cc2c1 | 
13 | 3 | 2.9 | Cn1ccc2c(F)c(C(=O)N[C@H]3Cc4ccccc4[C@@H]3NC(=O)c3cnccc3N)ccc21 | EC50 ([2]; read-out: pEC50 (converted)): 10 nM
16 | 21 |  | Cc1ccc2[nH]c(C(=O)N[C@H]3Cc4ccccc4[C@@H]3NC(=O)CCN(C)C)cc2c1 | IC50 [4]: 7940 nM
49 | 25 | 2.4 | Nc1ccncc1C(=O)N[C@H]1c2ccccc2C[C@@H]1NC(=O)c1cc2ccccc2[nH]1 | 
430 | 160 |  | COCCNCCC(=O)N[C@H]1c2ccccc2C[C@@H]1NC(=O)c1cc2ccccc2n1C | IC50 [4]: 1580 nM
 | 137 | 2.6 | Cc1ccc2[nH]c(C(=O)N[C@H]3Cc4ccccc4[C@@H]3NC(=O)[C@@H]3CNCCOC3)cc2c1 | 
184 | > 740 | 1.8 | CN1CCC[C@@H]1CC(=O)N[C@H]1c2ccccc2C[C@@H]1NC(=O)c1ccc2c(ccn2C)c1 | EC50 ([2]; read-out: pEC50 (converted)): > 794 nM
98 | 35 |  | CN(C)CCC(=O)N[C@H]1c2ccccc2C[C@@H]1NC(=O)c1cc2cc(F)c(F)cc2[nH]1 | IC50 [4]: 3980 nM
> 1000 | 262 | 2.3 | CN1CCCO[C@@H](C(=O)N[C@H]2c3ccccc3C[C@@H]2NC(=O)c2ccc3c(ccn3C)c2)C1 | pIC50 ([1]; hek293): < 6
528 | 170 | 1.9 | CN1CCC[C@@H](C(=O)N[C@H]2c3ccccc3C[C@@H]2NC(=O)c2ccc3c(ccn3C)c2)C1 | 
> 2900 | 274 | 2.4 | CN1CCO[C@@H](C(=O)N[C@H]2c3ccccc3C[C@@H]2NC(=O)c2ccc3c(ccn3C)c2)C1 | IC50 ([1]; read-out: pIC50 (converted)): > 3160 nM
71 | 10 | 2.3 | CN1CCCO[C@H](C(=O)N[C@H]2c3ccccc3C[C@@H]2NC(=O)c2ccc3c(ccn3C)c2)C1 | 
288 | 129 | 1.4 | CN1CC[C@@H](C(=O)N[C@H]2c3ccccc3C[C@@H]2NC(=O)c2ccc3c(ccn3C)c2)C1 | 
14 | 5 | 2.5 | Cc1ccc2[nH]c(C(=O)N[C@H]3Cc4ccccc4[C@@H]3C(=O)N(C)CCN(C)C)cc2c1 | inhibition at 11 µM [5]: 50%; microsomal CLint [6]: 26 µL/min/mg
556 | 28 | 2.1 | CN1CCC[C@H](C(=O)N[C@H]2c3ccccc3C[C@@H]2NC(=O)c2ccc3c(ccn3C)c2)C1 | 

IC50 ([1]; read-out: IC50) [nM] | EC50 ([2]; read-out: EC50) [nM] | logD [3, 7] | SMILES | also measured
29 | 19 | 1.7 | CN1CCC[C@H]1CC(=O)N[C@H]1c2ccccc2C[C@@H]1NC(=O)c1ccc2c(ccn2C)c1 | 
 |  | 2.3 | Cc1ccc2[nH]c(C(=O)N[C@H]3Cc4ccccc4[C@H]3C(=O)NCCN(C)C)cc2c1 | inhibition at 11 µM [5]: 42%
89 | 23 | 2.4 | Nc1ccncc1C(=O)N[C@H]1c2ccccc2C[C@@H]1NC(=O)c1nc2cc(F)c(F)cc2[nH]1 | 
 | 7 | 4 | Cn1ccc2cc(C(=O)N[C@H]3Cc4ccccc4[C@@H]3NC(=O)c3cnccc3N)cc(F)c21 | 
343 | 250 | 1.4 | CN1CC[C@H](C(=O)N[C@H]2c3ccccc3C[C@@H]2NC(=O)c2ccc3c(ccn3C)c2)C1 | 
 | 21 | 3.7 | Cc1ccc2[nH]c(C(=O)N[C@H]3Cc4ccccc4[C@@H]3NC(=O)[C@H]3COCCN(C)C3)cc2c1 | 
 | 135 | 3.1 | Cn1ccc2cc(C(=O)N[C@H]3Cc4ccccc4[C@@H]3NC(=O)c3cnccc3N)c(F)cc21 | 
22 | 0.9 |  | CN1N=C2CCN(C(=O)[C@@H](COCc3ccccc3)NC(=O)C(C)(C)N)C[C@@]2(Cc2ccccc2)C1=O [CAPROMORELIN] | 
560 | 630 | 2.3 | CN(C)CCNC(=O)[C@@H]1c2ccccc2C[C@H]1NC(=O)c1cc2ccccc2[nH]1 | IC50 [4]: 12600 nM; microsomal CLint [6]: 3 µL/min/mg
 | 0.1 | 3 | Cc1ccc2[nH]c(C(=O)N[C@H]3Cc4ccccc4[C@@H]3C(=O)N[C@H]3CCCN(C)C3)cc2c1 | inhibition at 11 µM [5]: 30%; microsomal CLint [6]: 132 µL/min/mg
14 | 3 | 3.1 | Nc1ccncc1C(=O)N[C@H]1c2ccccc2C[C@@H]1NC(=O)c1cc2c(F)cc(F)cc2[nH]1 | 
189 | 47 |  | O=C(N[C@H]1Cc2ccccc2[C@@H]1NC(=O)[C@H]1CCNC1)c1cc2cc(F)ccc2[nH]1 | IC50 [4]: > 10000 nM
1260 | 1500 |  | Cc1ccc2[nH]c(C(=O)N[C@@H]3Cc4ccccc4[C@@H]3NC(=O)CCN(C)C)cc2c1 | IC50 [4]: 6310 nM
69 | 100 |  | Cc1ccc2[nH]c(C(=O)N[C@H]3Cc4ccccc4[C@H]3NC(=O)CCN(C)C)cc2c1 | IC50 [4]: 25100 nM
930 | 226 |  | Cc1ccc2[nH]c(C(=O)N[C@@H]3Cc4ccccc4[C@H]3NC(=O)CCN(C)C)cc2c1 | IC50 [4]: 2510 nM
246 | 15 | 4.1 | Cn1c(C(=O)N[C@H]2Cc3ccccc3[C@@H]2NC(=O)c2cnccc2N)cc2ccccc21 | 
107 | 36 | 2.1 | CN1CCCCC(C(=O)N[C@H]2c3ccccc3C[C@@H]2NC(=O)c2ccc3c(ccn3C)c2)C1 (stereo in doubt; 27) | 

SMILES | IC50 ([1]; read-out: IC50) [nM] | EC50 ([2]; read-out: EC50) [nM] | logD [3, 7] | also measured
CC(=O)N1CCO[C@H](C(=O)N[C@H]2c3ccccc3C[C@@H]2NC(=O)c2ccc3c(ccn3C)c2)C1 |  | > 7700 | 2.2 | EC50 ([2]; read-out: pEC50 (converted)): > 10000 nM
